{"source": "ChEMBL document CHEMBL1136568", "about": "(Bioorg Med Chem Lett, 2003)", "key": {"[1]": {"molecular_target": "T1, Inosine-5'-monophosphate dehydrogenase 2 (Homo sapiens, UniProt P12268)", "experiment": "Inhibition of human inosine monophosphate dehydrogenase IMPDH II", "how_it_was_run": "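Human type II IMPDH expressed in and purified from E. coli, used at 40 nM. Buffer: 0.1 M Tris, 0.1 M KCl, 3 mM EDTA, pH 8.0, with 400 µM IMP and 2 mM DTT. Compounds were added from DMSO to a final 2.5% DMSO. NAD (400 µM final) started the reaction. After 2 h at 25°C, NADH was read at 340 nm. IC50 came from a four-parameter logistic fit.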"}, "CCRF-CEM": {"test_system": "CCRF-CEM", "experiment": "Inhibitory activity against CEM cell proliferation", "format": "functional, cell-based", "conditions": "Homo sapiens"}, "[2]": {"molecular_target": "T2, Inosine-5'-monophosphate dehydrogenase 1 (Homo sapiens, UniProt P20839)", "experiment": "Inhibitory activity against inosine monophosphate dehydrogenase IMPDH type I"}, "[3]": {"molecular_target": "T2, Inosine-5'-monophosphate dehydrogenase 1", "experiment": "Ratio of IC50(Type I) to IC50(Type II)"}, "[4]": {"molecular_target": "T1, Inosine-5'-monophosphate dehydrogenase 2", "experiment": "Inhibitory activity against IMPDH II with respect to IMP and NAD"}}}
{"compound": "COc1cc2nc(-c3cccc(O)c3)cc(O)c2cc1-c1cnco1", "values": [{"measurement": "IC50", "setting": "[1]", "result": 18, "unit": "nM"}]}
{"compound": "COc1cc2nc(C(C)(C)C)cc(O)c2cc1-c1cnco1", "values": [{"measurement": "IC50", "setting": "[1]", "result": "> 10000", "unit": "nM"}]}
{"compound": "COc1cc2nc(-c3cscn3)cc(O)c2cc1-c1cnco1", "values": [{"measurement": "IC50", "setting": "[1]", "result": 34, "unit": "nM"}]}
{"compound": "CNc1cc(O)c2cc(-c3cnco3)c(OC)cc2n1", "values": [{"measurement": "IC50", "setting": "[1]", "result": 220, "unit": "nM"}]}
{"compound": "COc1ccc(-c2cc(O)c3cc(-c4cnco4)c(OC)cc3n2)cc1", "values": [{"measurement": "IC50", "setting": "CCRF-CEM", "result": 370, "unit": "nM"}, {"measurement": "IC50", "setting": "[2]", "result": 90, "unit": "nM"}, {"measurement": "IC50", "setting": "[1]", "result": "< 5", "unit": "nM"}, {"measurement": "Ratio", "setting": "[3]", "result": "> 18"}]}
{"compound": "COc1cc2nc(-c3ccc(C)c(Br)c3)cc(O)c2cc1-c1cnco1", "values": [{"measurement": "IC50", "setting": "[1]", "result": 19, "unit": "nM"}]}
{"compound": "COc1cc2nc(-c3cccs3)cc(O)c2cc1-c1cnco1", "values": [{"measurement": "IC50", "setting": "[1]", "result": 63, "unit": "nM"}]}
{"compound": "COc1cc(NC(=O)Nc2cccc(C)c2)ccc1-c1cnco1", "values": [{"measurement": "IC50", "setting": "CCRF-CEM", "result": 320, "unit": "nM"}, {"measurement": "IC50", "setting": "[2]", "result": 55, "unit": "nM"}, {"measurement": "Ratio", "setting": "[3]", "result": 2.9}]}
{"compound": "COc1cc2nc(-c3ccccc3)c(C)c(O)c2cc1-c1cnco1", "values": [{"measurement": "IC50", "setting": "[1]", "result": 65, "unit": "nM"}]}
{"compound": "COc1cc2nc(-c3cccc(C)c3)cc(O)c2cc1-c1cnco1", "values": [{"measurement": "IC50", "setting": "CCRF-CEM", "result": 1100, "unit": "nM"}, {"measurement": "IC50", "setting": "[2]", "result": 150, "unit": "nM"}, {"measurement": "IC50", "setting": "[1]", "result": 5, "unit": "nM"}, {"measurement": "Ratio", "setting": "[3]", "result": 30}]}
{"compound": "COc1cc2nc(-c3ccncc3)cc(O)c2cc1-c1cnco1", "values": [{"measurement": "IC50", "setting": "[1]", "result": 46, "unit": "nM"}]}
{"compound": "COc1cc2nc(-c3ccoc3)cc(O)c2cc1-c1cnco1", "values": [{"measurement": "IC50", "setting": "[1]", "result": 32, "unit": "nM"}]}
{"compound": "COc1cc2nc(N(C)C)cc(O)c2cc1-c1cnco1", "values": [{"measurement": "IC50", "setting": "[1]", "result": 200, "unit": "nM"}]}
{"compound": "COc1cc2nc(-c3cccnc3)cc(O)c2cc1-c1cnco1", "values": [{"measurement": "IC50", "setting": "[1]", "result": 70, "unit": "nM"}]}
{"compound": "COc1cc2nc(-c3ccc(O)cc3)cc(O)c2cc1-c1cnco1", "values": [{"measurement": "IC50", "setting": "[1]", "result": 43, "unit": "nM"}]}
{"compound": "COc1cc2nc(-c3ccccc3)cc(O)c2cc1-c1cnco1", "values": [{"measurement": "IC50", "setting": "CCRF-CEM", "result": 690, "unit": "nM"}, {"measurement": "IC50", "setting": "[2]", "result": 99, "unit": "nM"}, {"measurement": "IC50", "setting": "[1]", "result": 8, "unit": "nM"}, {"measurement": "Ki", "setting": "[4]", "result": 7, "unit": "nM"}, {"measurement": "Ratio", "setting": "[3]", "result": 12}]}
{"compound": "COc1cc2nccc(O)c2cc1-c1cnco1", "values": [{"measurement": "IC50", "setting": "[1]", "result": 300, "unit": "nM"}]}
{"compound": "COc1cc2nc(-c3ccccc3C)cc(O)c2cc1-c1cnco1", "values": [{"measurement": "IC50", "setting": "[1]", "result": 65, "unit": "nM"}]}
{"compound": "COc1cc2nc(-c3ccccn3)cc(O)c2cc1-c1cnco1", "values": [{"measurement": "IC50", "setting": "[1]", "result": 43, "unit": "nM"}]}
{"compound": "COc1cc2nc(-c3cccc(C(=O)O)c3)cc(O)c2cc1-c1cnco1", "values": [{"measurement": "IC50", "setting": "[1]", "result": 160, "unit": "nM"}]}
{"compound": "COc1cc2nc(-c3ccc(C)c(C)c3)cc(O)c2cc1-c1cnco1", "values": [{"measurement": "IC50", "setting": "CCRF-CEM", "result": 410, "unit": "nM"}, {"measurement": "IC50", "setting": "[2]", "result": 83, "unit": "nM"}, {"measurement": "IC50", "setting": "[1]", "result": "< 5", "unit": "nM"}, {"measurement": "Ratio", "setting": "[3]", "result": "> 17"}]}
{"compound": "COc1cc2nc(Cc3ccccc3)cc(O)c2cc1-c1cnco1", "values": [{"measurement": "IC50", "setting": "[1]", "result": 180, "unit": "nM"}]}
{"compound": "COc1cc2nc(-c3ccc(Br)cc3)cc(O)c2cc1-c1cnco1", "values": [{"measurement": "IC50", "setting": "[1]", "result": 5, "unit": "nM"}]}
{"compound": "COc1cc2nc(-c3ccc(C(=O)O)cc3)cc(O)c2cc1-c1cnco1", "values": [{"measurement": "IC50", "setting": "[1]", "result": "> 1000", "unit": "nM"}]}
{"compound": "COc1cc2nc(C)cc(O)c2cc1-c1cnco1", "values": [{"measurement": "IC50", "setting": "[1]", "result": 110, "unit": "nM"}]}
{"compound": "COc1c(C)c2c(c(O)c1C/C=C(\\C)CCC(=O)O)C(=O)OC2", "note": "[MYCOPHENOLIC ACID]", "values": [{"measurement": "IC50", "setting": "[2]", "result": 55, "unit": "nM"}]}
{"compound": "COc1cc2nc(-c3cccc(S(C)(=O)=O)c3)cc(O)c2cc1-c1cnco1", "values": [{"measurement": "IC50", "setting": "[1]", "result": 160, "unit": "nM"}]}
{"compound": "COc1cc2nc(-c3cccc(Br)c3)cc(O)c2cc1-c1cnco1", "values": [{"measurement": "IC50", "setting": "[1]", "result": 22, "unit": "nM"}]}
{"compound": "COc1cc2nc(-c3ccc(C)cc3)cc(O)c2cc1-c1cnco1", "values": [{"measurement": "IC50", "setting": "CCRF-CEM", "result": 560, "unit": "nM"}, {"measurement": "IC50", "setting": "[2]", "result": 46, "unit": "nM"}, {"measurement": "IC50", "setting": "[1]", "result": "< 5", "unit": "nM"}, {"measurement": "Ratio", "setting": "[3]", "result": "> 9"}]}
{"compound": "COc1cc2nc(-c3cc(C)ccc3C)cc(O)c2cc1-c1cnco1", "values": [{"measurement": "IC50", "setting": "[1]", "result": 29, "unit": "nM"}]}
{"compound": "COc1cc2nc(-c3ccsc3)cc(O)c2cc1-c1cnco1", "values": [{"measurement": "IC50", "setting": "CCRF-CEM", "result": 340, "unit": "nM"}, {"measurement": "IC50", "setting": "[2]", "result": 55, "unit": "nM"}, {"measurement": "IC50", "setting": "[1]", "result": 9, "unit": "nM"}, {"measurement": "Ratio", "setting": "[3]", "result": 6}]}
